Measurements gathered from unrelated publications.
Compare with care: the assays were run in different laboratories.
MTOR: Serine/threonine-protein kinase mTOR (MTOR, Homo sapiens, UniProt P42345)
AVPR2: Vasopressin V2 receptor (AVPR2, Homo sapiens, UniProt P30518)
AGTR1: Type-1 angiotensin II receptor (AGTR1, Homo sapiens, UniProt P30556)

SMILES | target | effect on | action | technique | concentration | inhibition
C#Cc1n[nH]c2c(-c3cn([C@@H](C)c4ccccc4)c(=O)[nH]c3=O)cc(F)cc12 | MTOR | enzyme activity | inhibitor | – | 0.1 µM | 6.8%
O=c1ccoc2ccc(OCCCCN3CCCCC3)cc12 | Transmembrane protease serine 6 (Homo sapiens, UniProt Q8IU80) | enzyme activity | inhibitor | fluorescence | 10 µM | 12%
CC(C)Cn1cnc2c(N)nc3ccccc3c21 | Neuropeptide Y receptor type 1 (NPY1R, Homo sapiens, UniProt P25929) | ligand displacement | – | radioligand | 10 µM | 13%
CC(C)C(CC(=O)NO)N=[N+]=[N-] (centres unmarked) | Endoplasmic reticulum aminopeptidase 2 (ERAP2, Homo sapiens, UniProt Q6P179) | enzyme activity | inhibitor | fluorescence | 300 µM | 5%
C[C@H](C(=O)N[C@H]1COc2ccccc2[C@@H]1S(C)(=O)=O)c1ccc(F)cc1 | AVPR2 | cell-free assay | – | – | 10 µM | 3%
CCN(CC)CCCC[C@H](NC(=O)[C@H](CC(C)C)NC(=O)[C@H](C)NC(=O)[C@H](Cc1ccccc1)NC(=O)c1ccc(C(C)(C)C)cc1)C(=O)N[C@@H](CO)C(=O)OC | AGTR1 | ligand displacement | – | radioligand | 10 µM | -4%
Cn1cc(-c2cccc(N3CCc4c(sc5c4CC(C)(C)C5)C3=O)c2CO)cc(Nc2ccncn2)c1=O | PAS domain-containing serine/threonine-protein kinase (PASK, Homo sapiens, UniProt Q96RG2) | enzyme activity | inhibitor | – | 1 µM | 21%
O=C(Nc1cccnn1)N1CCN([C@@H]2CCOc3cc(C(F)(F)F)ccc32)CC1 | AVPR2 | cell-free assay | – | – | 20 µM | -4%
Cn1cc(-c2cc(F)cc(N3CCn4c(cc5c4CCCC5)C3=O)c2CO)cc(Nc2ccc(N3CCN(C4COC4)CC3)cn2)c1=O | MTOR | enzyme activity | inhibitor | – | 0.1 µM | 2%
COc1ccc(S(=O)(=O)N2CCCCC2)cc1C | AGTR1 | ligand displacement | – | radioligand | 10 µM | < 30%
Cc1ncc(C)n2nc(/C=C/c3nc(N4CCCC4)cc(N4CCOCC4)n3)nc12 | Beta-secretase 1 (BACE1, Homo sapiens, UniProt P56817) | enzyme activity | inhibitor | – | 10 µM | 4%
C#Cc1n[nH]c2c(-c3cn([C@@H](C)c4ccccn4)c(=O)[nH]c3=O)cc(F)cc12 | Serine/threonine-protein kinase B-raf (BRAF, Homo sapiens, UniProt P15056) | enzyme activity | inhibitor | – | 0.1 µM | -0.3%
OC[C@@]12C[C@@H]1[C@@H](n1cnc3c(NC(C4CCCC4)C4CCCC4)nc(Cl)cc31)[C@H](O)[C@@H]2O | Adenosine receptor A3 (ADORA3, Homo sapiens, UniProt P0DMS8) | ligand displacement | – | radioligand | 10 µM | 35%
COCc1c(-c2cc3cc(C)cc(OC)c3s2)c2c(N)ncnn2c1CN1CCNC(=O)C1 | AGTR1 | ligand displacement | – | radioligand | 10 µM | 9%
